The first assay deals with T1, Beta-secretase 1 (Homo sapiens, UniProt P56817). Put plainly: Inhibition of BACE1 (unknown origin) at 10 uM pre-incubated for 10 mins before addition of fluorescent substrate HiLyte FluorTM 488-Glu-Val-Asn-Leu-Asp-Ala-Glu-Phe-Lys and measured over 30 mins. Put shortly: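 BACE1 (1 µg/mL) preincubated with inhibitor at 10 µM, 10 min, 25 °C, then reaction started by adding the internally quenched substrate (QXL 520 quencher). Fluorescence (ex 490/em 520 nm) read over 30 min at 25 °C. Percent inhibition = (1−Vs/Vo)×100 from initial velocities with and without inhibitor.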
T1 sequence (P56817 whole entry): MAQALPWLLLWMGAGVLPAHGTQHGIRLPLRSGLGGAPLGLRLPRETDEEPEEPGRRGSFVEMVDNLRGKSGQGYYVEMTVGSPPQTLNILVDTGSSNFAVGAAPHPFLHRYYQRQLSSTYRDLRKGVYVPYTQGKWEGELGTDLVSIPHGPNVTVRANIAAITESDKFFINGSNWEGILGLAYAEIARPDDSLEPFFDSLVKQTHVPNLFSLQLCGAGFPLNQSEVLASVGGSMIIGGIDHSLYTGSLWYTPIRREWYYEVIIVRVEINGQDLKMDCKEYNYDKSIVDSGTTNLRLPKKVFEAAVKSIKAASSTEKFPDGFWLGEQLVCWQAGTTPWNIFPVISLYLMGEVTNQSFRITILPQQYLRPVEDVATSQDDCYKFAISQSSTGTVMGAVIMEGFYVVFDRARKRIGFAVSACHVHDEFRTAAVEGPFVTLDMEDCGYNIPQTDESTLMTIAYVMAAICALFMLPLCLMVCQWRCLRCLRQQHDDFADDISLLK
For the compound `O=C([C@@H]1O[C@@]2(c3ccccc3)CN(Cc3ccccc3)C(=O)[C@@H]1O2)N1CCOCC1`, the inhibition (as a rule, how much of the control response was suppressed) was found to be 0%. For the compound `CC(C)C[C@@H](CO)NC(=O)[C@H]1O[C@@H]2CN(Cc3ccccc3)C(=O)[C@H]1O2`, the inhibition is 0%.

For the compound `O=C([C@@H]1O[C@@H]2O[C@H]1C(=O)N(Cc1ccccc1)[C@H]2Cc1ccccc1)N1CCCCC1`, the inhibition worked out at 15%. On the same count and under the same terms, as for `CCOC(=O)N1CCN(C(=O)[C@@H]2O[C@@H]3O[C@H]2C(=S)N(Cc2ccccc2)[C@H]3Cc2ccccc2)CC1`, the figure is 16%. Turning to `C#CCNC(=O)[C@@H]1O[C@H]2CN(Cc3ccccc3)C[C@@H]1O2`, the inhibition was 0%. Regarding `COC(=O)[C@H](c1ccccc1)N1C[C@@H]2O[C@@H](C(=O)N3CCCCC3)[C@@H](O2)C1=O`, the inhibition came out at 0%. Still for that read-out and setting: the value for `CC(C)C[C@@H](CO)NC(=O)[C@@H]1O[C@H]2CN(Cc3ccccc3)C(=O)[C@@H]1O2` was 8%; that for `COC(=O)[C@@H]1O[C@@H]2O[C@H]1C(=S)N(Cc1ccccc1)[C@H]2Cc1ccccc1` was 61%; that for `CCOC(=O)N1CCN(C(=O)[C@H]2O[C@H]3O[C@@H]2C(=S)N(Cc2ccccc2)[C@@H]3Cc2ccccc2)CC1` was 5%. The compound `CCOC(=O)N1CCN(C(=O)[C@@H]2O[C@H]3CN(Cc4ccccc4)C(=S)[C@@H]2O3)CC1` gave an inhibition of 0%. The compound `O=C([C@@H]1O[C@H]2CN(Cc3ccccc3)C(=S)[C@@H]1O2)N1CCOCC1` had an inhibition of 10%. In turn, `O=C([C@@H]1O[C@H]2CN(Cc3ccccc3)C(=O)[C@@H]1O2)N1CCCCC1` returned an inhibition of 36%. `COC(=O)[C@H]1O[C@H]2O[C@@H]1C(=S)N(Cc1ccccc1)[C@@H]2Cc1ccccc1` returned an inhibition of 9%. Compound `O=C([C@@H]1O[C@@H]2O[C@H]1C(=S)N(Cc1ccccc1)[C@H]2Cc1ccccc1)N1CCOCC1` gave an inhibition of 0%. Consider `COC(=O)[C@@H]1O[C@H]2CN(Cc3ccccc3)C(=S)[C@@H]1O2`, for which the inhibition worked out at 16%. In turn, `O=C([C@H]1O[C@H]2O[C@@H]1C(=S)N(Cc1ccccc1)[C@@H]2Cc1ccccc1)N1CCOCC1` came in with an inhibition of 32%.

`CC(C)C[C@H](CO)NC(=O)[C@H]1O[C@@H]2CN(Cc3ccccc3)C(=O)[C@H]1O2` registered an inhibition of 0%. Consider `COC(=O)[C@H](CC(C)C)N1C[C@@H]2O[C@@H](C(=O)N3CCCCC3)[C@@H](O2)C1=O`, for which the inhibition was 46%. Same read-out and setting: as for `C#CCNC(=O)[C@@H]1O[C@@H]2O[C@H]1C(=O)N(Cc1ccccc1)[C@H]2Cc1ccccc1`, the figure is 29%; as for `CC(C)C[C@H](CO)NC(=O)[C@@H]1O[C@H]2CN(Cc3ccccc3)C(=O)[C@@H]1O2`, 0%. The same measure, in the same setting: as for `O=C(NC1CCCCC1)[C@@H]1O[C@@]2(c3ccccc3)CN(C(c3ccccc3)c3ccccc3)C(=O)[C@@H]1O2`, the figure is 0%.

The target of the next assay is T1, Beta-secretase 1. The experiment in a line: Inhibition of BACE1 (unknown origin) pre-incubated for 10 mins before addition of fluorescent substrate HiLyte FluorTM 488-Glu-Val-Asn-Leu-Asp-Ala-Glu-Phe-Lys and measured over 30 mins. Put shortly: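 Kit-based fluorometric BACE1 assay. Enzyme at 1 µg/mL, preincubated 10 min at 25 °C with inhibitor across 0.003–30 µM before substrate (QXL 520-quenched) addition. Initial velocities taken from ex 490/em 520 nm fluorescence over 30 min at 25 °C. IC50 from the dose-response, run in triplicate in three independent experiments, given as mean ± SD.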
`COC(=O)[C@@H]1O[C@@H]2O[C@H]1C(=S)N(Cc1ccccc1)[C@H]2Cc1ccccc1`: inhibition was half-maximal at 2600 nM (IC50).

These data come from ChEMBL document CHEMBL4043083, “Design and synthesis of bicyclic acetals as Beta Secretase (BACE1) inhibitors” (Bioorg Med Chem, 2017).
